ChEMBL document CHEMBL4190313, “In vitro targeting of colon cancer cells using spiropyrazoline oxindoles” (Eur J Med Chem, 2017)
One block for each compound: values may come before it. Active and inactive are the calls of the source. The calls are words filed in the database; no cut-off is given here.

What was measured:
HCT-116 [1] = assay: Antiproliferative activity against human HCT116 p53+/+ cells after 72 hrs by MTS assay; format: functional, cell-based; settings: HCT-116, 72 h
Outline: (§1)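 Cells allowed to adhere 24 h (1x10⁴/well), then exposed to 0.5-50 μM compound from DMSO stocks (final DMSO ≤0.8% v/v) for 72 h. Viability by MTS bio-reduction to formazan, absorbance 490 nm. IC50 from log(inhibitor) vs response (variable slope) fit, at least three independent experiments; table values mean ± SD of three experiments in duplicate.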

HCT-116 [2] = assay: Induction of apoptosis in human HCT116 p53+/+ cells assessed as increase in early apoptotic cells at 2 times IC50 after 72 hrs by Annexin V-FITC/7-AAD staining-based flow cytometric analysis; format: functional, cell-based
Outline: (§2)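 HCT-116 p53+/+ cells (5x10⁴/well) exposed at IC50 or 2xIC50, or DMSO, for 72 h. Medium and Accutase-detached cells pooled, resuspended in PBS/2% FBS, stained with Annexin V/7-AAD reagent 20 min at room temperature in the dark. Flow cytometry, at least 5000 events per sample; mean ± SD of three independent experiments.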

[3] = target: T1, Tumour suppressor p53/oncoprotein Mdm2 (Homo sapiens) (UniProt P04637+Q00987); assay: Inhibition of MDM2/p53 interaction in human HCT116 cells assessed as downregulation of MDM2 protein expression at IC50 after 72 hrs by Western blot analysis; format: cell-based
T1 sequence (P04637 whole entry, looked up): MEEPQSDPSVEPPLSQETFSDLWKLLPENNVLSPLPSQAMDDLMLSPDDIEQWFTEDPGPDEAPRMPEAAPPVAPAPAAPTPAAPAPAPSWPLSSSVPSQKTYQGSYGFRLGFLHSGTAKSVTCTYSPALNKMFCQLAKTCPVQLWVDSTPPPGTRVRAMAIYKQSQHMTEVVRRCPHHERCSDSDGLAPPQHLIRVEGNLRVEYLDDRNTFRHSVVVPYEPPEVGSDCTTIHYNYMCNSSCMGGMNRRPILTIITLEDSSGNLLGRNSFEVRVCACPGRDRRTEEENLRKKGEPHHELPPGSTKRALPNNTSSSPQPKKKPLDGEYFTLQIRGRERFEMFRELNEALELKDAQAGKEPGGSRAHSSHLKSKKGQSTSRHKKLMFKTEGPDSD
T1 sequence (Q00987 whole entry, looked up): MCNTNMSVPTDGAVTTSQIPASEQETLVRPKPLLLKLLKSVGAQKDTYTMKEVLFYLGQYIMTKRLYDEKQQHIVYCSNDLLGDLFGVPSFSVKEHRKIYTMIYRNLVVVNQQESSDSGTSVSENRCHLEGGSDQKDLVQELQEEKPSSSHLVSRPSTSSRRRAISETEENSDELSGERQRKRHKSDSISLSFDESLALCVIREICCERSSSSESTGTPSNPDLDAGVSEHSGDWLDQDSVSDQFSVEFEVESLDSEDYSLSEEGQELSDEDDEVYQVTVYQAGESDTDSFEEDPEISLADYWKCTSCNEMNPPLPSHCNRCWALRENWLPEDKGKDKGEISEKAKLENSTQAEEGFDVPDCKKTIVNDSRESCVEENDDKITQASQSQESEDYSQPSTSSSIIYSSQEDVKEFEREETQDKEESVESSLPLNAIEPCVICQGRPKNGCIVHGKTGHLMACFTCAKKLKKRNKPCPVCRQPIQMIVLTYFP

HCT-116 [4] = assay: Cell cycle arrest in human HCT116 p53+/+ cells assessed as accumulation at G0/G1 phase at IC50 after 48 hrs by propidium iodide staining-based flow cytometric analysis (reference value: 50.48%); format: functional
HCT-116 [5] = assay: Cytotoxicity against human HCT116 p53+/+ cells at IC50 after 72 hrs by LDH release assay; format: functional, cell-based
Outline: (§3)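 HCT-116 p53+/+ cells treated at IC50 or 2xIC50, or DMSO, for 72 h. Supernatant mixed with LDH assay substrate 10-30 min at room temperature in the dark; absorbance 490 nm, 620 nm reference. LDH release normalized to DMSO control; mean ± SEM of three independent experiments.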

HCT-116 [6] = assay: Cell cycle arrest in human HCT116 p53+/+ cells assessed as accumulation at G2/M phase at IC50 after 24 hrs by propidium iodide staining-based flow cytometric analysis (reference value: 29.07%); format: functional
HCT-116 [7] = assay: Cell cycle arrest in human HCT116 p53+/+ cells assessed as accumulation at G0/G1 phase at IC50 after 24 hrs by propidium iodide staining-based flow cytometric analysis (reference value: 33.49%); format: functional
HCT-116 [8] = assay: Cell cycle arrest in human HCT116 p53+/+ cells assessed as accumulation at S phase at IC50 after 24 hrs by propidium iodide staining-based flow cytometric analysis (reference value: 37.44%); format: functional
HCT-116 [9] = assay: Cell cycle arrest in human HCT116 p53+/+ cells assessed as accumulation at G2/M phase at IC50 after 48 hrs by propidium iodide staining-based flow cytometric analysis (reference value: 26.85%); format: functional
CCD-18Co [10] = assay: Cytotoxicity against human CCD-18Co cells at IC80 after 72 hrs by MTS assay relative to control; format: cell-based
HCT-116 [11] = assay: Antiproliferative activity against human HCT116 p53-/- cells after 72 hrs by MTS assay; format: functional, cell-based; settings: HCT-116, 72 h; outline: as §1
[12] = target: T1, Tumour suppressor p53/oncoprotein Mdm2 (Homo sapiens); assay: Inhibition of MDM2-V2/V1-p53 (unknown origin) interaction expressed in human HCT116 p53-/- cells at 20 uM after 20 hrs by biomolecular fluorescence complementation-based flow cytometric analysis; format: cell-based
Outline: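 HCT-116 p53-/- cells cotransfected with 1 µg each of V1-p53 and MDM2-V2 Venus BiFC plasmids by lipofection. Medium replaced 4-6 h later and compound added at 5, 10 or 20 μM, or DMSO, for a further 20 h. Cells detached with accutase; Venus fluorescence by flow cytometry, normalized to DMSO (100%). Mean ± SD of three independent experiments.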

CCD-18Co [13] = assay: Cytotoxicity against human CCD-18Co cells at IC50 after 72 hrs by MTS assay; format: cell-based
[14] = target: T1, Tumour suppressor p53/oncoprotein Mdm2 (Homo sapiens); assay: Inhibition of MDM2/p53 interaction in human HCT116 cells assessed as upregulation of p53 protein expression at IC50 after 72 hrs by Western blot analysis; format: cell-based
HCT-116 [15] = assay: Induction of apoptosis in human HCT116 p53+/+ cells assessed as early apoptotic cells at IC50 after 72 hrs by Annexin V-FITC/7-AAD staining-based flow cytometric analysis relative to control; format: functional; outline: as §2
HCT-116 [16] = assay: Cell cycle arrest in human HCT116 p53+/+ cells assessed as accumulation at S phase at IC50 after 48 hrs by propidium iodide staining-based flow cytometric analysis (reference value: 22.67%); format: functional
HCT-116 [17] = assay: Cytotoxicity against human HCT116 p53+/+ cells at 2 times IC50 after 72 hrs by LDH release assay relative to control; format: functional; outline: as §3
HCT-116 [18] = assay: Synergistic cytotoxicity against human HCT116 p53+/+ cells at IC10 to IC20 after 72 hrs in presence of 5-FU by MTS assay; format: functional, cell-based
HCT-116 [19] = assay: Synergistic cytotoxicity against human HCT116 p53+/+ cells at IC50 after 72 hrs in presence of 5-FU by MTS assay; format: functional, cell-based
[20] = target: E3 ubiquitin-protein ligase Mdm2 (Homo sapiens) (UniProt Q00987); assay: Inhibition of FAM-tagged p53-based fluorescent probe binding to human His-tagged MDM2 (1 to 118 residues) up to 400 uM after 30 mins by fluorescence polarization assay
Chain of E3 ubiquitin-protein ligase Mdm2 (Homo sapiens) (Q00987 whole entry, looked up, the tested form may be a part): as the sequence (Q00987 whole entry, looked up) above
Outline: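 Recombinant human His-tagged MDM2 (residues 1-118), final 10 nM, preincubated with 5-FAM-labelled p53-based peptidomimetic probe, final 1 nM (Kd 1.4 ± 0.3 nM). Buffer: 100 mM potassium phosphate pH 7.5, 100 μg/ml bovine γ-globulin, 0.02% sodium azide, 0.01% Triton X-100, final 4% DMSO. Incubated 30 min at room temperature with shaking; polarization read at ex 485/em 530 nm. Inhibition calculated against protein+probe and free-probe controls.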

SMILES: O=C1Nc2ccccc2[C@]12[C@@H](c1ccccc1)C(c1ccccc1)=NN2c1ccccc1
IC50 (HCT-116 [1]): > 20 µM

SMILES: O=C1Nc2cc(Cl)ccc2[C@]12[C@@H](c1ccccc1)C(c1ccccc1)=NN2c1ccccc1
IC50 (HCT-116 [1]): 16.7 µM

SMILES: CC(C)(C)C1=NN(c2ccccc2)[C@]2(C(=O)Nc3ccc(Cl)cc32)[C@H]1c1ccccc1
IC50 (HCT-116 [1]): 17 µM

SMILES: O=C1Nc2c(Cl)cccc2[C@]12[C@@H](c1ccccc1)C(c1ccccc1)=NN2c1ccccc1Cl
IC50 (HCT-116 [1]): > 20 µM

SMILES: O=C1Nc2c(Cl)cccc2[C@]12[C@@H](c1ccccc1)C(c1ccccc1)=NN2c1ccccc1
IC50 (HCT-116 [1]): 16.6 µM

SMILES: CC(C)(C)C1=NN(c2ccccc2)[C@]2(C(=O)Nc3cc(Cl)ccc32)[C@H]1c1cccc(Cl)c1
IC50 (HCT-116 [1]): 18.4 µM

SMILES: O=C1Nc2cc(Br)ccc2[C@@]12ON=C(c1ccccc1)[C@@H]2c1ccccc1
IC50 (HCT-116 [1]): 35 µM

SMILES: COc1ccc(C2=NO[C@]3(C(=O)Nc4cc(Br)ccc43)[C@H]2c2ccccc2)cc1
IC50 (HCT-116 [1]): 33.4 µM

SMILES: O=C1Nc2cc(Cl)ccc2[C@@]12ON=C(c1ccccc1)[C@@H]2c1ccccc1
IC50 (HCT-116 [1]): 39.8 µM

SMILES: CC(C)(C)C1=NN(c2ccccc2Cl)[C@]2(C(=O)Nc3ccccc32)[C@H]1c1ccccc1
IC50 (HCT-116 [1]): > 20 µM

SMILES: CC(C)(C)C1=NN(c2ccccc2)[C@]2(C(=O)Nc3ccccc32)[C@H]1c1ccccc1
IC50 (HCT-116 [1]): > 20 µM

SMILES: CC(C)(C)C1=NN(c2ccccc2)[C@]2(C(=O)Nc3cc(Cl)ccc32)[C@H]1c1ccccc1
IC50 (HCT-116 [1]): > 20 µM

SMILES: CC(C)(C)C1=NN(c2ccccc2Cl)[C@]2(C(=O)Nc3c(Cl)cccc32)[C@H]1c1ccccc1
IC50 (HCT-116 [1]): 17.3 µM

SMILES: CC(C)(C)C1=NN(c2ccccc2)[C@]2(C(=O)Nc3ccc(Br)cc32)[C@H]1c1ccccc1
IC50 (HCT-116 [1]): > 20 µM

SMILES: CC(C)(C)C1=NN(c2ccccc2Cl)[C@]2(C(=O)Nc3ccc(Cl)cc32)[C@H]1c1ccccc1
IC50 (HCT-116 [1]): > 20 µM

SMILES: CC(C)(C)C1=NN(c2ccccc2)[C@]2(C(=O)Nc3cc(Br)ccc32)[C@H]1c1ccccc1
IC50 (HCT-116 [1]): > 20 µM

Now those with a lower IC50 (HCT-116 [1]), led by results:

inhibition [3]: Active | IC50 (HCT-116 [11]): 11.6 µM | inhibition [12]: Active | IC50 (HCT-116 [1]): 10.9 µM | inhibition [14]: Active
SMILES: COc1ccc(C2=NN(c3ccccc3)[C@]3(C(=O)Nc4cc(Cl)ccc43)[C@H]2c2cccc(Cl)c2)cc1
Activity (HCT-116 [2]): Active | Activity (HCT-116 [4]): 54.78% | Activity (HCT-116 [5]): inactive | Activity (HCT-116 [6]): 11.33% | Activity (HCT-116 [7]): 50.22% | Activity (HCT-116 [8]): 38.45% | Activity (HCT-116 [9]): 24.87% | Activity (CCD-18Co [10]): 20% | Activity (CCD-18Co [13]): Non-Toxic | Activity (HCT-116 [15]): 10% | Activity (HCT-116 [16]): 20.35% | fold change (FC) (HCT-116 [17]): 1.5

IC50 (HCT-116 [1]): 11.7 µM
SMILES: COc1ccc(C2=NN(c3ccccc3)[C@]3(C(=O)Nc4ccccc43)[C@H]2c2ccccc2)cc1

IC50 (HCT-116 [1]): 15.9 µM
SMILES: O=C1Nc2cc(Br)ccc2[C@]12[C@@H](c1ccccc1)C(c1ccccc1)=NN2c1ccccc1

IC50 (HCT-116 [1]): 15.6 µM
SMILES: COc1ccc(C2=NN(c3ccccc3)[C@]3(C(=O)Nc4c(Cl)cccc43)[C@H]2c2ccccc2)cc1

IC50 (HCT-116 [1]): 13.3 µM
SMILES: CC(C)(C)C1=NN(c2ccccc2)[C@]2(C(=O)Nc3c(Cl)cccc32)[C@H]1c1ccccc1

IC50 (HCT-116 [1]): 12.8 µM
SMILES: COc1ccc(C2=NN(c3ccccc3)[C@]3(C(=O)Nc4cc(Br)ccc43)[C@H]2c2ccccc2)cc1

IC50 (HCT-116 [1]): 12.4 µM
SMILES: O=C1Nc2cc(Cl)c(F)cc2[C@]12[C@@H](c1ccccc1)C(c1ccccc1)=NN2c1ccccc1

IC50 (HCT-116 [1]): 11 µM
SMILES: O=C1Nc2ccc(Cl)cc2[C@]12[C@@H](c1ccccc1)C(c1ccccc1)=NN2c1ccccc1

inhibition [3]: Active | IC50 (HCT-116 [11]): 14.2 µM | inhibition [20]: inactive | inhibition [12]: Active | IC50 (HCT-116 [1]): 13.1 µM | inhibition [14]: Active
SMILES: O=C1Nc2ccc(Br)cc2[C@]12[C@@H](c1ccccc1)C(c1ccccc1)=NN2c1ccccc1
Activity (HCT-116 [4]): 62% | Activity (HCT-116 [5]): inactive | Activity (HCT-116 [6]): 19.55% | Activity (HCT-116 [7]): 41.85% | Activity (HCT-116 [8]): 38.59% | Activity (HCT-116 [18]): Active | Activity (HCT-116 [9]): 15.17% | Activity (CCD-18Co [10]): 20% | Activity (HCT-116 [19]): inactive | Activity (CCD-18Co [13]): Non-Toxic | Activity (HCT-116 [15]): 10% | Activity (HCT-116 [16]): 15.38% | fold change (FC) (HCT-116 [17]): 1.5

IC50 (HCT-116 [1]): 10.6 µM
SMILES: COc1ccc(C2=NN(c3ccccc3)[C@]3(C(=O)Nc4ccc(Cl)cc43)[C@H]2c2ccccc2)cc1
